Drawing on ChEMBL document CHEMBL1123867, “Anticonvulsant O-alkyl sulfamates. 2,3:4,5-Bis-O-(1-methylethylidene)-beta-D-fructopyranose sulfamate and related compounds” (1987), this text covers Block for one compound.

Common to all, as to format: functional
Common to all, as to conditions: route oral

In assay [1] the test system is Mus musculus. Description: Percentage block of the hind-limb tonic-extensor seizure was determined after application of an electric shock to mice for 60 min followed by 40 mg/kg peroral dose. An outline of the steps: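 Mouse MES test: supramaximal seizure from a 50-mA current (60 Hz, 0.20-s) through corneal electrodes. […] Ten mice per time point. Compound given in aqueous solution or in suspension in ca. 0.1% Tween 80 and distilled water. Free food and water except during testing.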

Assay [2] deals with Mus musculus. Description: Percentage block of the hind-limb tonic-extensor seizure was determined after application of an electric shock to mice for 30 min followed by 40 mg/kg peroral dose. An outline of the steps:
(§1)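 Supramaximal electroshock: 50-mA current (60 Hz, 0.20 s) via corneal electrodes induced hind-limb tonic extension; inhibition of this component scored as activity. Mice dosed ip and/or po in aqueous solution or suspension (ca. 0.1% Tween 80, distilled water). Tested at 30, 60, 120 and 240 min (sometimes 45 min); ten mice per time point.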

For assay [3], the system named is Mus musculus. Nature of the assay: Percentage block of the hind-limb tonic-extensor seizure was determined after application of an electric shock to mice for 120 min followed by 40 mg/kg peroral dose. Summed up: as §1
Assay [4] relates to Mus musculus. Nature of the assay: Percentage block of the hind-limb tonic-extensor seizure was determined after application of an electric shock to mice for 240 min followed by 40 mg/kg peroral dose. An outline of the steps:
as §1

For `NS(=O)(=O)Cc1noc2ccccc12` [ZONISAMIDE], the Block stood at 40% in the assay on Mus musculus [1], 20% in the assay on Mus musculus [2], 40% with Mus musculus [3] and 50% with Mus musculus [4].
